The nature of series [1]: Cytotoxicity against african green monkey Vero cells at 18.52 uM after 72 hrs by MTT assay. The following applies: chlorocebus sabaeus, read-out: INH. In kind it is cell-based. A general note: Formazan colour is commonly taken as a measure of viable cells.
Series [2] concerns Plasmodium falciparum. The series can be described thus: Antiplasmodial activity against chloroquine-susceptible Plasmodium falciparum 3D7 after 72 hrs by malaria SYBR Green I-based fluorescence assay. As to conditions: 3D7, 72 h. In kind it is functional, organism-based. In outline: (§1)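 Parasites kept continuously in O+ human erythrocytes with 10% human serum under 7% CO2/5% O2/88% N2. Test compounds from 100 mM DMSO stocks, serially diluted in culture medium, added in quadruplicate to asynchronous cultures at 0.2% parasitemia, 2% hematocrit. Incubated 72 h, 37 C. Lysis buffer with SYBR Green I added, 1 h 37 C dark. Fluorescence read at ex 497/em 520 nm. IC50 from nonlinear logistic dose-response regression.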

The nature of series [3]: Cytotoxicity against african green monkey Vero cells at 166.67 uM after 72 hrs by MTT assay. In kind it is cell-based. The following applies: chlorocebus sabaeus, read-out: INH.
A short description of series [4]: Cytotoxicity against african green monkey Vero cells at 6.17 uM after 72 hrs by MTT assay. In kind it is cell-based. The following applies: chlorocebus sabaeus, read-out: INH.
The nature of series [5]: Cytotoxicity against african green monkey Vero cells at 55.56 uM after 72 hrs by MTT assay. Format: cell-based. The following applies: chlorocebus sabaeus, read-out: INH.
The subject of series [6] is Plasmodium falciparum. The series can be described thus: Antiplasmodial activity against chloroquine-resistant Plasmodium falciparum Dd2 after 72 hrs by malaria SYBR Green I-based fluorescence assay. In kind it is functional, organism-based. As to conditions: Dd2, 72 h. In outline: as §1

Consider 11 molecules from ChEMBL document CHEMBL1157804, “beta-Resorcylic acid lactones from a Paecilomyces fungus” (J Nat Prod, 2010).

Broadly, the IC50 is the midpoint of a concentration-inhibition curve. In the case of `COc1cc(O)c2c(c1)[C@@H]1O[C@@H]1C[C@H](O)[C@H](O)[C@H](O)/C=C/C[C@H](C)OC2=O` [PAECILOMYCIN A], the cytotoxicity at 72 h, 18.52 µM in series [1] was 0%. Moreover, the IC50 in the series on Plasmodium falciparum [2] is 0.78 µM; in the series on Plasmodium falciparum [6], over 50 µM. Moreover, the cytotoxicity at 72 h, 166.67 µM in series [3] was 29.6%. Besides, the cytotoxicity at 72 h, 6.17 µM in series [4] is 0%. The cytotoxicity at 72 h, 55.56 µM in series [5] is 0%.
On to `COc1cc(O)c2c(c1)[C@@H](O)[C@H](C[C@H](O)[C@H](O)[C@@H](O)/C=C/C[C@H](C)O)OC2=O` [AIGIALOMYCIN F], for which the cytotoxicity at 72 h, 18.52 µM in series [1] came out at 15.6%. The IC50 was 0.0109 µM in the series on Plasmodium falciparum [2] and over 50 µM in the series with Plasmodium falciparum [6]. For the same molecule, the cytotoxicity at 72 h, 166.67 µM in series [3] is 43.2%. Also, in series [4], the cytotoxicity at 72 h, 6.17 µM was 2.3%. In addition, in series [5], the cytotoxicity at 72 h, 55.56 µM was 20.3%.
On to `COc1cc(O)c2c(c1)/C=C/C[C@H](O)[C@H](O)[C@H](O)CCC[C@H](C)OC2=O` [PAECILOMYCIN F], for which, in series [1], the cytotoxicity at 72 h, 18.52 µM came out at 10.4%. Further, the IC50 with Plasmodium falciparum [2] amounted to 1.1 µM; with Plasmodium falciparum [6] it was 1.7 µM. In series [3], the cytotoxicity at 72 h, 166.67 µM was determined as 58.5%. Besides, in series [4], the cytotoxicity at 72 h, 6.17 µM turned out to be 2.3%. In addition, the cytotoxicity at 72 h, 55.56 µM in series [5] was 25.7%.
`COc1cc(O)c2c(c1)[C@@H]([C@H](O)C[C@H](O)[C@H](O)[C@@H](O)/C=C/C[C@H](C)O)OC2=O` [PAECILOMYCIN C]: the IC50 in the series on Plasmodium falciparum [2] and with Plasmodium falciparum [6] was over 50 µM in each case.
In the case of `COc1cc(O)c2c(c1)[C@@H]1O[C@H]([C@H](O)/C=C/C[C@H](C)OC2=O)[C@@H](O)C[C@H]1O` [PAECILOMYCIN B], the cytotoxicity at 72 h, 18.52 µM in series [1] was 0%. Moreover, the results for the IC50 in the series with Plasmodium falciparum [2] and in the series on Plasmodium falciparum [6] were 3.8 µM and over 50 µM, respectively. Moreover, in series [3], the cytotoxicity at 72 h, 166.67 µM amounted to 46.3%. In addition, in series [4], the cytotoxicity at 72 h, 6.17 µM was found to be 0%. Also, the cytotoxicity at 72 h, 55.56 µM in series [5] is 5.6%.
`COc1cc(O)c2c(c1)/C=C/C[C@H](O)[C@H](O)[C@@H](O)/C=C/C[C@H](C)OC2=O` [ZEAENOL]: the IC50 in the series with Plasmodium falciparum [2] and in the series with Plasmodium falciparum [6] was over 50 µM each time.
As for `COc1cc(O)c2c(c1)[C@@H]1O[C@@H]1C[C@H](O)[C@H](O)[C@@H](O)/C=C/C[C@H](C)OC2=O` [AIGIALOMYCIN B], in series [1], the cytotoxicity at 72 h, 18.52 µM was found to be 0%. The figures for the IC50 in the series with Plasmodium falciparum [2] and with Plasmodium falciparum [6] were 0.65 µM and 13.5 µM, respectively. In addition, the cytotoxicity at 72 h, 166.67 µM in series [3] came to 30.2%. Moreover, the cytotoxicity at 72 h, 6.17 µM in series [4] came to 0%. Also, the cytotoxicity at 72 h, 55.56 µM in series [5] stood at 2.3%.
`COc1cc(O)c2c(c1)[C@@H]([C@H](O)C[C@H](O)[C@H](O)[C@H](O)/C=C/C[C@H](C)O)OC2=O` [PAECILOMYCIN D]: the IC50 in the series with Plasmodium falciparum [2] and with Plasmodium falciparum [6] was over 50 µM in each case.
As for `C[C@@H]1CC[C@H]2[C@@H](C)C(=O)O[C@@H]3O[C@@]4(C)CC[C@@H]1[C@]32OO4` [ARTEMISININ], the values for the IC50 in the series on Plasmodium falciparum [2] and with Plasmodium falciparum [6] were 0.0125 µM and 0.0135 µM, respectively.
In the case of `C[C@H]1C/C=C/[C@@H](O)[C@@H](O)CC/C=C/c2cc(O)cc(O)c2C(=O)O1` [AIGIALOMYCIN D], in series [1], the cytotoxicity at 72 h, 18.52 µM was determined as 12.5%. Also, the IC50 with Plasmodium falciparum [2] turned out to be 3.1 µM; in the series on Plasmodium falciparum [6], 10.5 µM. Moreover, in series [3], the cytotoxicity at 72 h, 166.67 µM was determined as 56.3%. Besides, the cytotoxicity at 72 h, 6.17 µM in series [4] turned out to be 3.4%. In addition, in series [5], the cytotoxicity at 72 h, 55.56 µM was 30.2%.
On to `COc1cc(O)c2c(c1)/C=C/C[C@H](O)[C@H](O)[C@@H](O)CCC[C@H](C)OC2=O` [PAECILOMYCIN E], for which the cytotoxicity at 72 h, 18.52 µM in series [1] amounted to 3.4%. The concentration for half-maximal inhibition (IC50) in the series with Plasmodium falciparum [2] was determined as 0.02 µM; with Plasmodium falciparum [6], 8.8 µM. The cytotoxicity at 72 h, 166.67 µM in series [3] was 50.2%. The cytotoxicity at 72 h, 6.17 µM in series [4] was found to be 0%. Also, the cytotoxicity at 72 h, 55.56 µM in series [5] stood at 23.5%.
